Assay outcomes: PubChem, Broad Institute
PGC1a acetyl inh = lowers PGC1a acetylation signal in U2OS cells. inhibition, % at 15.6 µM. 0.17% of 350,000 active. AID 651687. AlphaScreen anti-acetyl-lysine; with virally co-expressed GCN5 acetyltransferase;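 active = every replicate shows inhibition of at least 40%; inconclusive = mean inhibition at least 40% but some replicate below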;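 note: 0% = neutral control wells and 100% = positive control wells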
DENV2 CPE rescue = protects cells from dengue virus 2 cytopathic effect. DENV2-infected cells, cytopathic effect rescue, plate reader. CPE inhibition, % at 9.99 µM. 1.7% of 350,000 active. AID 651640; in the data active = CPE inhibition above about 20%, passing the limit was not always enough; inconclusive = no clear call, values can overlap the other calls; tested in BHK-21 cells;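 note: 0% = median of neutral control wells and 100% = median of positive control wells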
PglD inh = PglD (C. jejuni) enzyme inhibition; purified PglD enzyme, DTNB colorimetric CoA detection; 0.098% of 360,000 active; AID 602405; inhibition, % at 12.5 µM; in the data active = inhibition above about 16%, passing the limit was not always enough; inconclusive = no clear call, values can overlap the other calls
rRNA inh HTS = inhibitors of bacterial rRNA selective over humanized ribosomes; E. coli WT GFP vs humanized-ribosome RFP mutants, fluorescence, 24 h; hits give low values; DMSO median 0, no signal -100; GFP signal change (wild-type ribosome), % (no concentration beside the values); 1.6% of 350,000 active; AID 720706;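 active = significant combined selectivity score with lowered wild-type GFP, culture density cut under 30%, mutant RFP and density less affected; inactive = any of these conditions unmet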
Env fusion inh = HIV envelope-mediated fusion inhibition | AID 651610 | inhibition, % at 12.3 µM | HeLa-JRFL Env/CEM21 cell fusion, luciferase | 1.1% of 360,000 active;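 active = mean replicate inhibition score of at least 50 and every replicate individually at or above 50; inconclusive = only one of the two criteria met; inactive = mean below 50 and not all replicates reaching 50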;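 note: 0% = plate neutral controls and 100% = maraviroc near 300 nM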
FN deposition inh = fibronectin deposition inhibition; 0.086% of 350,000 active; AH1F fibroblasts, Alexa488-fibronectin deposition fluorescence, overnight; AID 743247; inhibition, % at 12.6 µM;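 active = mean inhibition across replicates of 30% or more, regardless of how many single replicates reach that level; inconclusive = mean under 30% yet at least half of replicates reach 30%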;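 note: positive control wells lacked labelled fibronectin entirely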
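material = AH1F fibroblast monolayer depositing Alexa488-labelled fibronectin into matrix | amount = 10000 AH1F cells/well | buffer or medium = DMEM plus 2% serum, read in PBS | incubation = 1 h cell adhesion before compound, then overnight fibronectin incubation | detection = fluorescence at 485 nm excitation, 525 nm emission | evaluation = percent inhibition as loss of matrix-bound fibronectin fluorescence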
* marks the source's active call; other numbers are inactive results; u = inconclusive; x = not tested or not shown; [ ] = remark or other dose. Only some compounds are listed: those with a hit (about 3.5% of all), similar ones and a draw of the others.

SMILES	PGC1a acetyl inh	DENV2 CPE rescue	PglD inh	rRNA inh HTS	Env fusion inh	FN deposition inh
C=CCOc1c(Br)cc(C2C3=C(CCCC3=O)N(C)C3=C2C(=O)CCC3)cc1OCC	x	x	x	-34.2*	-1.7	-0.9
COCC(=O)Nc1ccc2c(c1)[C@@H]1C[C@H](CC(=O)NCc3cccc(F)c3)O[C@H](CO)[C@@H]1O2	-3.8	-2.4	1.5	0.3	-0.8[16.7 µM]	11.2
N#C/C(=C\c1ccc(OCc2ccc(C(=O)O)cc2)cc1)C(=O)N1CCOCC1	x	7.3	x	8.7	64.6*	-2.3
c1cncc(-c2nnc3sc(C4CCCCC4)nn23)c1	x	x	-2.8	x	x	x
COc1ccc(S(=O)(=O)N(CCc2ccccc2)CC(=O)NCCCO)cc1	-10.3	x	x	x	x	x
COC(=O)c1cc(NC(=O)CN(c2ccccc2OC)S(=O)(=O)c2ccccc2)ccc1Cl	x	x	0.8	-21.3*	x	x
COC(=O)CN(C(=S)Nc1ccccc1)C1CC(=O)N(c2ccc(OC)cc2)C1=O (centres undefined)	7.0	-6.6	x	-6.9	x	x
O=C(C[n+]1ccccc1)c1ccc(-c2ccccc2)cc1	-4.4	-2.9	x	-3.2	7.7	-1.5
O=C(C[C@@H]1C[C@@H]2c3cc(NC(=O)CC4CC4)ccc3O[C@@H]2[C@H](CO)O1)NCc1ccccc1	-9.2	7.4	0.4	1.2	7.5[16.7 µM]	17.1
CC(C)CC1C(=O)N(Cc2cn(Cc3ccco3)nn2)CCS(=O)(=O)N1Cc1ccc(-c2ccc(Cl)cc2)cc1 (centres undefined)	-9.2	22.6*	x	x	-44.4	-4.2
C[C@@H]1CN([C@H](C)CO)C(=O)c2cc(N(C)C)ccc2O[C@@H]1CN(C)C(=O)Nc1cccc2ccccc12	-8.5	6.7	-0.8	-1.4	16.5[16.7 µM]	8.8
O=C(Nc1cccc(F)c1)N1C[C@H]2[C@@H](c3ccccc31)[C@H](CO)N2C(=O)C1CCOCC1	3.5	13.7	-0.8	0.7	x	x
C/C(=N\NC(=O)c1ccccc1)c1ccc2c(c1)OCO2	-11.0	x	-0.8	x	-60.7	-4.8
CCOc1ccccc1N(CC(=O)Nc1ccccc1F)S(=O)(=O)c1ccccc1	-18.7	-8.0	2.3	-19.1*	-3.0	-4.4
CCOc1ccc(C(=O)/C=C/c2cc(OC)c(OC)c(OC)c2)cc1	17.7	x	3.0	-19.5*	-6.0	7.0
COc1ccc(OC)c(CN2C(=O)c3ccccc3C2c2nnnn2-c2c(C)cccc2C)c1 (centres undefined)	x	-7.2	x	-11.2	67.9*	4.5
O=C(NCCCC1CCCC1)C1CCC(=O)N(Cc2cccc(C(F)(F)F)c2)C1 (centres undefined)	-14.5	26.1*	-0.1	-51.5	-15.8	x
COC(=O)[C@@H](CC(C)C)NS(=O)(=O)N(Cc1ccccc1)[C@@H](CC(C)C)C(=O)OC	-24.7	12.9	-1.7	-3.5	55.0*	-2.6
Cc1noc(C)c1NC(=O)Nc1cccc2c1O[C@H](CN(C)Cc1ccc(C(F)(F)F)cc1)[C@@H](C)CN([C@@H](C)CO)C2=O	-10.2	8.4	1.9	-3.4	-20.7[16.7 µM]	x
COc1cc(-c2nnc(SCC(=O)c3ccccc3)o2)cc(OC)c1OC	1.7	x	2.0	-24.6*	x	x
COc1cccc(C(=O)Nc2ccc3c(c2)C(=O)N(C)[C@@H]2CC[C@@H](CC(=O)NCC(F)(F)F)O[C@H]2CO3)c1	1.0	3.1	3.5	-0.2	-11.7[16.7 µM]	-1.6
CCCN(CC(=O)Nc1ccccc1OC)C(=O)c1cccc(S(=O)(=O)NCc2ccccc2)c1	x	-4.8	x	-12.2	90.1*	x
COc1ccc(C2c3c(-c4ccccc4O)n[nH]c3C(=O)N2Cc2ccco2)cc1OC (centres undefined)	14.9	-4.5	x	-13.6	10.5	-1.4
O=C(C[C@@H]1C[C@@H]2c3cc(NC(=O)C4CCC4)ccc3O[C@@H]2[C@@H](CO)O1)NCc1ccc(-c2ccccc2)cc1	79.9*	4.1	0.6	-6.8	42.9[16.7 µM]	5.9
C[C@H](O)C#Cc1ccc2c(c1)O[C@@H](CN(C)Cc1cncnc1)[C@H](C)CN([C@@H](C)CO)S2(=O)=O	7.3	x	-0.8	0.7	-1.5[16.7 µM]	-11.0
COc1cccc(CNC(=O)C[C@@H]2CC[C@H](NC(=O)C3CCC3)[C@H](CO)O2)c1	-13.5	-8.5	0.8	2.9	-1.2[16.7 µM]	x
CCN1C(=O)Nc2cccc3cccc1c23	x	-9.8	-3.2	-13.3	61.9*	3.6
Cn1cnc(S(=O)(=O)N[C@@H]2C=C[C@@H](CC(=O)NCC3CC3)O[C@H]2CO)c1	-2.6	u	-0.5	4.3	-1.8[16.7 µM]	-0.7
CCOc1ccc2[nH]cc(S(=O)(=O)c3ccc(C)cc3)c(=O)c2c1	3.6	60.4*	0.2	4.0	-2.8	-6.1
COc1ccc(CN(C)C[C@H]2OCCCC[C@@H](C)Oc3ccc(NS(=O)(=O)c4ccccc4)cc3C(=O)N([C@@H](C)CO)C[C@H]2C)cc1	-0.6	33.8*	-1.5	1.0	-13.6[16.7 µM]	-18.4
